In the array DNA melting data of Ke et al. (doi:10.1101/2024.01.08.574731) one finds folding enthalpy and Tm data, which are given here for 55 sequences.

Series [1] is described as follows: folding enthalpy; higher = less favourable; fluorescence melt of hairpins on a sequencing array, two-state fit. Conditions: sodium 0.088 M. The method in brief: (§1)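 Folding enthalpy and melting temperature were estimated with bootstrapped two-state fits and combined across four replicates by inverse-variance weighting, with fitted temperatures raised by 9.35 °C to match UV melts. The data were Cy3 fluorescence of library hairpins, with annealed Cy3 and quencher oligos, on a sequenced MiSeq flow cell in 50 mM Na-HEPES pH 8.0, 25 mM NaCl, imaged in 2.5 °C steps up to 60 °C and normalised to pre-quench Cy3 and control constructs.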

A short description of series [2]: melting temperature; fluorescence melt of hairpins on a sequencing array, two-state fit, raised by 9.35 °C to match UV melts. Particulars: sodium 0.088 M. An outline of the steps: as §1

On to GGCAACGAAAGTTTTGCC ((((((....)))..))), for which the folding enthalpy in series [1] was -26 kcal/mol. For the same sequence, in series [2], the Tm was 44.9 °C.

Regarding GGCAAGAAATTGCC (((((....))))), the folding enthalpy in series [1] is -33.2 kcal/mol. For the same sequence, the Tm in series [2] worked out at 53 °C.

With GGCAAGCGAAAGCTCGCC (((.(((....))).))), the folding enthalpy in series [1] is -22.9 kcal/mol. Besides, the Tm in series [2] was 59.7 °C.

For GGCAAGGAAACTTGCC ((((((....)))))), the folding enthalpy in series [1] is -37 kcal/mol. Moreover, the Tm in series [2] stood at 64.7 °C.

With GGCAAGGGAAACCTCGCC (((.(((....))).))), the folding enthalpy in series [1] was -32 kcal/mol. The Tm in series [2] was found to be 47.1 °C.

GGCAAGGGAAACCTTACC ((.((((....)))).)): the folding enthalpy in series [1] is -29.2 kcal/mol. In addition, the Tm in series [2] was found to be 37.4 °C.

GGCAAGGGAAACCTTGCC (((((((....))))))): in series [1], the folding enthalpy is -33.1 kcal/mol. The Tm in series [2] was determined as 67.8 °C.

As for GGCAATACGAAAGTAGCC (((..(((....)))))), the folding enthalpy in series [1] is -17.9 kcal/mol. Also, the Tm in series [2] stood at 44.4 °C.

For the sequence GGCACACGAAAGTGGCC (((.(((....)))))), the folding enthalpy in series [1] was -23.2 kcal/mol. Besides, the Tm in series [2] is 62.2 °C.

With GGCACAGGAAACCGTGCC (((((.(....).))))), the folding enthalpy in series [1] is -43.9 kcal/mol. Besides, the Tm in series [2] turned out to be 56.8 °C.

Take GGCACCACGAAAGTGGCC (((..(((....)))))): the folding enthalpy in series [1] was -11.6 kcal/mol. Besides, the Tm in series [2] was 38.1 °C.

As to GGCACCCCGAAAGGGGCC (((..(((....)))))), the folding enthalpy in series [1] is -12.9 kcal/mol. Besides, in series [2], the Tm was 53.1 °C.

With GGCACCCGAAAGGGGCC (((.(((....)))))), in series [1], the folding enthalpy is -20.9 kcal/mol. Moreover, the Tm in series [2] stood at 67.1 °C.

Consider GGCACCGAAAGGTACGCC ((((((....)))..))), for which the folding enthalpy in series [1] was -27.3 kcal/mol. The Tm in series [2] worked out at 51.4 °C.

GGCACCGAAAGGTATGCC ((((((....)))..))): in series [1], the folding enthalpy is -25.1 kcal/mol. Also, the Tm in series [2] came out at 51.6 °C.

As to GGCACCGAAAGGTCAGCC ((((((....)))..))), the folding enthalpy in series [1] was -24.2 kcal/mol. Also, in series [2], the Tm turned out to be 49.2 °C.

With GGCACCGGAAACGACGCC (((..((....))..))), in series [1], the folding enthalpy is -29.9 kcal/mol. Moreover, the Tm in series [2] is 42 °C.

Turning to GGCACGGGAAACCGTACC ((.((((....)))).)), the folding enthalpy in series [1] was -34.4 kcal/mol. Further, the Tm in series [2] came to 48.4 °C.

Consider GGCACTCGAAAGAGAGCC (((.(((....))).))), for which the folding enthalpy in series [1] is -46.2 kcal/mol. Further, in series [2], the Tm is 59 °C.

For GGCACTGGAAACAATGCC ((((.((....)).)))), the folding enthalpy in series [1] is -29.6 kcal/mol. Further, in series [2], the Tm amounted to 42.7 °C.

Regarding GGCACTGGAAACAGTACC ((.((((....)))).)), the folding enthalpy in series [1] is -33 kcal/mol. The Tm in series [2] was 43 °C.

Consider GGCAGAACGAAAGTTGCC (((..(((....)))))), for which, in series [1], the folding enthalpy was -27.2 kcal/mol. Besides, the Tm in series [2] came to 50.9 °C.

For GGCAGAGGAAACCCTGCC (((((.(....).))))), in series [1], the folding enthalpy is -37.8 kcal/mol. In series [2], the Tm is 53.3 °C.

For the sequence GGCAGAGGAAACTCTACC ((.((((....)))).)), in series [1], the folding enthalpy was -23.8 kcal/mol. Also, the Tm in series [2] was found to be 38.3 °C.

As for GGCAGCCGAAAGGCCGCC (((.(((....))).))), the folding enthalpy in series [1] was -22.3 kcal/mol. In addition, in series [2], the Tm came out at 66.9 °C.

For GGCAGCGAAAGCTACGCC ((((((....)))..))), the folding enthalpy in series [1] is -20.5 kcal/mol. For the same sequence, the Tm in series [2] was 53.5 °C.

On to GGCAGCGAAAGCTGCGCC ((((((....)))..))), for which the folding enthalpy in series [1] is -6.68 kcal/mol. Further, the Tm in series [2] worked out at 65.7 °C.

As to GGCAGCGAAAGCTTGCC ((((((....))).))), the folding enthalpy in series [1] is -27.1 kcal/mol. Besides, the Tm in series [2] is 63.1 °C.

With GGCAGCGAAAGCTTGGCC ((((((....)))..))), the folding enthalpy in series [1] is -23.7 kcal/mol. Further, the Tm in series [2] was 52.7 °C.

Regarding GGCAGCGGAAACGTTGCC ((((.((....)).)))), in series [1], the folding enthalpy is -40.4 kcal/mol. Also, the Tm in series [2] was found to be 61.2 °C.

Turning to GGCAGGACGAAAGTCGCC (((..(((....)))))), the folding enthalpy in series [1] is -38.2 kcal/mol. Also, in series [2], the Tm was 55.4 °C.

As to GGCAGGGGAAACCTTGCC ((((.((....)).)))), in series [1], the folding enthalpy is -49.2 kcal/mol. Also, the Tm in series [2] worked out at 55.3 °C.

Turning to GGCAGTCGAAAGACAGCC (((.(((....))).))), the folding enthalpy in series [1] was -38.9 kcal/mol. Further, the Tm in series [2] worked out at 61.8 °C.

Regarding GGCAGTGCGAAAGCAGCC (((..(((....)))))), the folding enthalpy in series [1] was -19.7 kcal/mol. In addition, the Tm in series [2] is 53 °C.

On to GGCAGTGGAAACACCACC ((..(((....)))..)), for which, in series [1], the folding enthalpy is -13.2 kcal/mol. In series [2], the Tm was 29.5 °C.

With GGCAGTGGAAACACTGTC (.(((((....))))).), the folding enthalpy in series [1] is -30.2 kcal/mol. Further, the Tm in series [2] is 54.1 °C.

In the case of GGCAGTGGAAACGCTGCC (((((.(....).))))), the folding enthalpy in series [1] is -42.3 kcal/mol. The Tm in series [2] came to 62.7 °C.

As for GGCAGTGGAAACGCTGTC (.(((.(....).))).), the folding enthalpy in series [1] is -23.4 kcal/mol. Moreover, the Tm in series [2] is 44.5 °C.

GGCATACGAAAGTAGCC (((.(((....)))))): the folding enthalpy in series [1] is -24.4 kcal/mol. Moreover, in series [2], the Tm was 52.7 °C.

For the sequence GGCATAGAAATATGCC ((((((....)))))), in series [1], the folding enthalpy is -42.2 kcal/mol. In series [2], the Tm was found to be 55.4 °C.

As for GGCATAGGAAACTATACC ((.((((....)))).)), the folding enthalpy in series [1] was -18.6 kcal/mol. The Tm in series [2] was found to be 31.2 °C.

As to GGCATCCGAAAGGACGCC (((.(((....))).))), the folding enthalpy in series [1] was -48.8 kcal/mol. Moreover, the Tm in series [2] came to 57.2 °C.

GGCATCCGAAAGGAGGCC (((.(((....))).))): in series [1], the folding enthalpy is -38.2 kcal/mol. The Tm in series [2] stood at 69.3 °C.

For GGCATCGAAAGATAGCC ((((((....))).))), the folding enthalpy in series [1] is -25.6 kcal/mol. The Tm in series [2] stood at 51.9 °C.

As for GGCATCGAAAGATCTGCC ((((((....)))..))), the folding enthalpy in series [1] is -24.9 kcal/mol. Further, the Tm in series [2] was 39.6 °C.

With GGCATCGAAAGATGGGCC ((((((....)))..))), the folding enthalpy in series [1] is -19.2 kcal/mol. In addition, the Tm in series [2] turned out to be 46.8 °C.

As to GGCATCGAAAGATTGCC ((((((....))).))), the folding enthalpy in series [1] was -31.1 kcal/mol. For the same sequence, in series [2], the Tm was 52.7 °C.

For the sequence GGCATCGAAAGATTTGCC ((((((....)))..))), the folding enthalpy in series [1] is -29.2 kcal/mol. In addition, the Tm in series [2] was 40.7 °C.

With GGCATGAAAATGCC (((((....))))), in series [1], the folding enthalpy is -26 kcal/mol. The Tm in series [2] was 62.8 °C.

Consider GGCATGACGAAAGTCGCC (((..(((....)))))), for which the folding enthalpy in series [1] was -28.3 kcal/mol. Besides, the Tm in series [2] was found to be 52.6 °C.

For GGCATGCGAAAGCAGCC (((.(((....)))))), in series [1], the folding enthalpy is -21.6 kcal/mol. Also, the Tm in series [2] stood at 64.3 °C.

Consider GGCATGGGAAACCACGCC (((.(((....))).))), for which the folding enthalpy in series [1] is -35.2 kcal/mol. The Tm in series [2] was 49.4 °C.

Take GGCCAACCGAAAGGTGCC (((..(((....)))))): the folding enthalpy in series [1] was -23.8 kcal/mol. The Tm in series [2] amounted to 50.4 °C.

In the case of GGCCAACGAAAGTTCGCC (((.(((....))).))), the folding enthalpy in series [1] is -40.2 kcal/mol. Moreover, in series [2], the Tm worked out at 47 °C.

With GGCCAACGAAAGTTTGCC (((.(((....))).))), in series [1], the folding enthalpy was -45.6 kcal/mol. Besides, in series [2], the Tm worked out at 50.7 °C.
